High-throughput results (PubChem)
Mdm2 MdmX PPI = inhibitors of human Mdm2-MdmX association, primary screen, cell-based, luminescence, split luciferase, SaOS-2, uHTS | Protein Mdm4 (Homo sapiens) + E3 ubiquitin-protein ligase Mdm2 (Homo sapiens), … | SaOS-2 split-luciferase Mdm2/MdmX complementation | inhibition, % at 8 µM | 330,000 tested, 3% active | AID 485346, 2010;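 active = inhibition of at least 50% at 8 µM in the primary screen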
T cruzi repl = inhibitors of intracellular T. cruzi growth, primary screen, luminescence, NIH3T3 host cells; inhibition, % (concentration not given with the values); T. cruzi beta-gal in NIH3T3, 90 h; AID 1885, 2009; 300,000 tested, 1.4% active;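 active = mean inhibition across valid replicates above about 55%, limit read from the data; inconclusive = mean below that limit but half or more replicates reach it; inactive = mean below it, under half of replicates reach it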;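 note: signal also drops with host cell toxicity which is not excluded here; higher percent means less beta-gal luminescence so fewer parasites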
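System: Mouse NIH/3T3 fibroblasts infected with β-gal-expressing T. cruzi Tulahuen C4 | Quantity: NIH/3T3 cells, 5,000 per well | Reagent: 5000 reporter trypomastigotes per well | Dosing: Compound pinned at 50 nL/well, DMSO | Schedule: 3 h host attachment, then at least 90 h co-culture | Detection: GalScreen luminescence, 60 min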
SKKanGAS inh = S. pyogenes SKKanGAS growth inhibitors in kanamycin, primary screen, streptokinase expression inhibitor project, SKKanGAS strain, BacTiter-Glo luminescence. inhibition, % at 7.5 µM. 300,000 tested, 1.3% active. 6 h;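 active = mean replicate score, as percent of positive control median, at least 50; inconclusive = mean below 50 but one replicate at or above 50; inactive = mean and every replicate below 50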;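 note: strain carries kanamycin resistance gene driven by streptokinase promoter and grows in 40 µg/ml kanamycin; loss of luminescence reflects streptokinase promoter inhibition or plain growth inhibition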
CSC inhib = cancer stem cell viability inhibitors, primary screen, luminescence; 300,000 tested, 1.1% active; cancer stem cell-like cells viability; inhibition, % at 7.5 µM; in the data active = inhibition above about 75%; inconclusive = no clear call, values can overlap the other calls; tested in HMLE shEcad cells
Calb FLC = C. albicans growth inhibition with fluconazole, primary screen, CaCi-2 strain, Alamar Blue fluorescence. 300,000 tested, 0.57% active. growth inhibition, % (test concentration not listed). C. albicans CaCi-2 (fluconazole-resistant clinical isolate) + fluconazole, 48 h;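 active = growth inhibition above about 58% in most replicates, limit read from the data, passing the limit was not always enough; inconclusive = exactly half the replicates above a set limit; inactive = most replicates below a set limit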;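 note: all wells also contain fluconazole at 8 µg/ml as a sub-toxic cotreatment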
Beta cell apopt = inhibitors of cytokine-induced beta cell apoptosis, primary screen, luminescence; INS-1E cytokine-induced death, ATP luminescence, 48 h; percent of positive-control rescue, neutral wells zero; protection from apoptosis, % (no concentration beside the values); 300,000 tested, 0.8% active; AID 435005, 2010;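 active = Every replicate reaches about 75%, or at least half do and their mean reaches it too, limit read from the data; inconclusive = At least half of replicates reach the limit but their mean does not; inactive = Under half of replicates reach the limit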;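 note: higher means more ATP so stronger rescue from cytokine killing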
Mdm2 MdmX conf = Mdm2-MdmX complex disruptors, retested hits, confirmation, luminescence, single concentration. shares compounds with Mdm2 MdmX PPI. Mdm2-MdmX binding, luminescent assay. inhibition, % at 8 µM. 10,000 tested, 55% active. AID 489028, 2010; in the data active = inhibition above about 40%
Full FLuc ctr = full-length luciferase signal inhibition, confirmation, counter-screen for Mdm2/MdmX interaction inhibitor project, cell-based, single concentration, SaOS-2; shares compounds with Mdm2 MdmX PPI; AID 504607, 2011; inhibition, % at 8 µM; 6,200 tested, 77% active; SaOS-2 full-length luciferase counterscreen, luminescence;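 active = mean inhibition at 8 µM reaching about 37%, which flags the compound as non-specific, limit read from the data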;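 note: p53-null SaOS-2 cells with luciferase driven by a doxycycline-inducible promoter; compound on cells about two nights before reading with doxycycline added after day one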
Of the large screens only hits and unclear results are named; the others gave an inactive call (follow-up assays come after a bar, where shown). Most compounds without a hit are left out; they make up all but 5.7% or so of the library.

Cc1cccc(CS(=O)(=O)c2ncc(Cl)c(C(=O)Nc3nnc(C(C)C)s3)n2)c1	Mdm2 MdmX PPI 96, CSC inhib 107 | Mdm2 MdmX conf 88 | Full FLuc ctr 50
COC(=O)c1c(NC(C)=O)sc2c1CCCC2	none
CCOc1ccc(-c2nnc(N3CCCCC3)c3ccccc23)cc1	Mdm2 MdmX PPI 62.2 | Mdm2 MdmX conf inactive
CCN1CCN(S(=O)(=O)c2ccc(C(=O)Nc3sc4c(c3C(N)=O)CCN(CC)C4)cc2)CC1	none
COc1ccc(Nc2ncnc3ccccc23)cc1	none (no result: Beta cell apopt)
Clc1ccc(C2=Nn3c(nnc3-c3n[nH]c4c3CCC4)SC2)cc1Cl	Mdm2 MdmX PPI 89 | Mdm2 MdmX conf 69 | Full FLuc ctr inactive
C/C(CC1CC2=C(CC1(C)C)C(C)(C)CCC2)=N\NC(N)=S (stereo not drawn)	Mdm2 MdmX PPI 51, T cruzi repl 56 (no result: CSC inhib, Beta cell apopt) | Mdm2 MdmX conf inactive
COc1cc(NC(=O)NC2Cc3ccccc3C2)cc(OC)c1	none
O=S(=O)(c1ccc(Br)cc1)c1cnc2ccccc2n1	Mdm2 MdmX PPI 50.0 | Mdm2 MdmX conf inactive
COc1cc(CNC2CCCCCC2)cc(OC)c1O	none (no result: CSC inhib, Beta cell apopt)
CC[C@@]1(C(=O)OC)N[C@H](CN(C)C(=O)Nc2ccc(Cl)cc2)[C@@H]2C(=O)N(Cc3ccccc3)C(=O)[C@@H]21	Mdm2 MdmX PPI 64 (no result: T cruzi repl, SKKanGAS inh, CSC inhib, Calb FLC) | Mdm2 MdmX conf 57 | Full FLuc ctr 51
CC1(C)Cc2c(c(N3CCOCC3)nc3snc(N)c23)CO1	Mdm2 MdmX PPI 83 | Mdm2 MdmX conf inactive
CCc1ccc(NC(=O)C/C(C)=N/NC(=O)COc2ccc(C)cc2Br)cc1	none (no result: CSC inhib)
Cn1c(N)c(C(=O)COC(=O)/C=C/c2ccccc2)c(=O)n(C)c1=O	none (no result: T cruzi repl, SKKanGAS inh, Calb FLC)
Cc1cccc(N=Nc2ccc(O)c3ncccc23)c1	Mdm2 MdmX PPI 73, SKKanGAS inh 92, CSC inhib 99, Beta cell apopt 88 | Mdm2 MdmX conf 89 | Full FLuc ctr inactive
COc1ccc2cc1Oc1ccc(cc1)C[C@H]1c3c(cc4c(c3Oc3cc5c(cc3OC)CCN(C)[C@@H]5C2)OCO4)CCN1C	Mdm2 MdmX PPI 100 (no result: Calb FLC, Beta cell apopt) | Mdm2 MdmX conf 87 | Full FLuc ctr inactive
O=C(Nc1ccc(N2CCN(c3ccc(C(F)(F)F)cn3)CC2)nc1)c1cccs1	Mdm2 MdmX PPI 56 | Mdm2 MdmX conf inactive
COc1ccc(-c2nc(-c3cccc(C)c3)nc(N3CCN(C)CC3)c2C#N)cc1	Mdm2 MdmX PPI 65.7 | Mdm2 MdmX conf 74.3 | Full FLuc ctr 56.5
C=CCN(CC(=O)NC1CCCC1)C(=O)C(=O)Nc1ccc2c(c1)OCCO2	none
Cc1ccc(/C=C2\S/C(=N/S(=O)(=O)c3cccs3)NC2=O)cc1	none
CCC(CC)c1nnc(NC(=O)C2CSC3(C)CCC(=O)N23)s1 (stereo not drawn)	none
COc1ccc(CN(C(=O)c2ccco2)c2ccc(C)c(C)c2)cc1	Mdm2 MdmX PPI 58 | Mdm2 MdmX conf 57 | Full FLuc ctr 60
Cn1nnnc1Sc1ncnc2scc(-c3cccc(F)c3)c12	Mdm2 MdmX PPI 98 (no result: T cruzi repl, SKKanGAS inh, Calb FLC) | Mdm2 MdmX conf 99 | Full FLuc ctr 53
COC(=O)c1cccc(NC(=O)c2cccnc2)c1	none
Cc1ccnc(-n2c(C)cc(/C=N/NC(=O)COc3cccc4cccnc34)c2C)c1	none (no result: Beta cell apopt)
O=C(NCC1CCCO1)c1nn2c(c1Cl)NC(c1ccc(F)cc1)CC2C(F)(F)F (stereo not drawn)	none (no result: Mdm2 MdmX PPI, T cruzi repl, SKKanGAS inh, Calb FLC)
O=C1N[C@@H](Cc2c[nH]c3ccccc23)COC(=O)[C@@H](Cc2ccc(F)cc2)CC/C=C/C[C@@H]1CC(=O)N(CCO)Cc1ccccc1	Mdm2 MdmX PPI 59 (no result: T cruzi repl, SKKanGAS inh, CSC inhib, Calb FLC, Beta cell apopt) | Mdm2 MdmX conf inactive
Cn1nc(-c2ccc(Cl)cc2)c2cc(C(=O)N3CCN(c4ccccn4)CC3)sc21	Mdm2 MdmX PPI 55 | Mdm2 MdmX conf inactive
CSc1nc(-c2ccc(N(C)C)cc2)c(C#N)c(=O)n1C	none (no result: Beta cell apopt)
Oc1ccc(NCc2cccc(OCc3ccccc3)c2)cc1	none
CCOC(=O)c1c(NC(=O)C(=O)N/N=C/c2ccccc2OC)sc2c1CCCCC2	none
COc1ccc(C2c3ccc4ccccc4c3Oc3ncn(CCN4CCOCC4)c(=N)c32)cc1 (stereo not drawn)	Mdm2 MdmX PPI 75, Calb FLC 101 (no result: Beta cell apopt) | Mdm2 MdmX conf 55 | Full FLuc ctr 53
CN1CCN(c2ccc(NC(=O)CSc3nnnn3-c3ccccc3Cl)cc2)CC1	none
C/C(=N\Nc1ncnc2sc(C)c(C)c12)c1ccccn1	Mdm2 MdmX PPI 99, Beta cell apopt 98 (no result: CSC inhib) | Mdm2 MdmX conf 61 | Full FLuc ctr 77
COC(=O)c1ccccc1S(=O)c1snnc1C (stereo not drawn)	none
CCCC1=NN(c2ccc([N+](=O)[O-])cc2)C(=O)/C1=C/N(C)C	none
Cc1ccccc1OCC(=O)Nc1ccc(N2CCN(C(=O)c3ccco3)CC2)cc1	none
COc1ccccc1NC(=O)c1cnc(Nc2ccccc2OC)c2ccccc12	Mdm2 MdmX PPI 52 | Mdm2 MdmX conf 58 | Full FLuc ctr 66
CC[C@H](CO)Nc1nc(Nc2cccc(Cl)c2)c2ncn(C(C)C)c2n1	Mdm2 MdmX PPI 90.3, CSC inhib 81.5 | Mdm2 MdmX conf 71.4 | Full FLuc ctr 39.8
CCOc1ccc2c(C)nc(NC3=NC(C)(C)C=C(C)N3)nc2c1	Mdm2 MdmX PPI 50.4 | Mdm2 MdmX conf inactive
O=C(O)c1ccc(Nc2ncnc3ccccc23)cc1	none
COC(=O)C(C)N1C(=O)S/C(=C\c2ccc(-c3ccc(C(=O)O)cc3C)o2)C1=O (stereo not drawn)	none
COc1cc(/C=C2\SC(=S)N(CCCCC(=O)O)C2=O)ccc1OS(=O)(=O)c1ccc(C)cc1	none
